ChEMBL document CHEMBL4196201, “Discovery of N-(4-{[5-Fluoro-7-(2-methoxyethoxy)quinazolin-4-yl]amino}phenyl)-2-[4-(propan-2-yl)-1 H-1,2,3-triazol-1-yl]acetamide (AZD3229), a Potent Pan-KIT Mutant Inhibitor for the Treatment of Gastrointestinal Stromal Tumors” (J Med Chem, 2018)
pIC50: −log10 of the molar value. ≈ marks a conversion by molar mass, not a printed value. Calls of active or inactive are those of the source. No cut-off for these calls is given here.

Experiments:
BaF3 [1] = experiment: Antitumor activity against mouse BA/F3 cells expressing Kit exon 11 deletion (557 to 558 residues) and D816H mutant (unknown origin) allografted in CB17 SCID mouse assessed as tumor regression at 20 mg/kg, po bid measured on last day of dosing; format: functional
Procedure, shortened: (§1)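 Ba/F3 cells bearing the KIT exon 11 del/D816H or exon 11 del/V654A mutation were grown as allografts in mice. Compounds were given p.o. once (QD) or twice daily (BD), and vehicle was given BD p.o. Tumor growth inhibition and regression (%) were taken on the last day of dosing. p-values were calculated relative to vehicle.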

Mus musculus [2] = experiment: Inhibition of Kit exon 11 deletion (557 to 558 residues) and D816H mutant (unknown origin) transfected in mouse BA/F3 cells allografted in CB17 SCID mouse assessed as reduction in ERK phosphorylation at 20 mg/kg, po administered as single dose measured after 8 hrs; format: functional, organism-based
Procedure, shortened: (§2)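 A single 20 mg/kg p.o. dose was given to mice carrying exon 11 del/D816H Ba/F3 allografts. Tumor pKIT, pERK and pAKT were measured over a timecourse, with free compound cover tracked in the same study.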

[3] = system: Mast/stem cell growth factor receptor Kit (Homo sapiens), P10721 [UNDEFINED MUTATION]
[4] = Clearance in dog rat at 1 umol/kg, iv; format: ADME, organism-based, Canis lupus familiaris; conditions: in vivo
[5] = target: Mast/stem cell growth factor receptor Kit (Homo sapiens) (UniProt P10721)
[6] = system: Mast/stem cell growth factor receptor Kit (Homo sapiens), P10721 [UNDEFINED MUTATION]; remark: listed apart in the source
[7] = Half life in dog rat at […], po; format: ADME, organism-based, Canis lupus familiaris; conditions: in vivo
[8] = Intrinsic clearance in rat hepatocytes assessed per million cells; format: ADME, cell-based, Hepatocyte; conditions: read-out: CLH
BaF3 [9] = experiment: Antitumor activity against mouse BA/F3 cells expressing Kit exon 11 deletion (557 to 558 residues) and V654 mutant (unknown origin) allografted in CB17 SCID mouse assessed as tumor regression at 2 mg/kg, po bid measured on last day of dosing; format: functional; procedure, shortened: as §1
[10] = system: Mast/stem cell growth factor receptor Kit (Homo sapiens), P10721 [UNDEFINED MUTATION]; remark: listed apart in the source
[11] = system: Mast/stem cell growth factor receptor Kit (Homo sapiens), P10721 [UNDEFINED MUTATION]; remark: listed apart in the source
[12] = target: Vascular endothelial growth factor receptor 2 (Homo sapiens) (UniProt P35968)
[13] = Oral bioavailability in Han Wistar rat at […]; format: ADME, organism-based; conditions: in vivo
Mus musculus [14] = experiment: Inhibition of Kit exon 11 deletion (557 to 558 residues) and D816H mutant phosphorylation (unknown origin) transfected in mouse BA/F3 cells allografted in CB17 SCID mouse at 20 mg/kg, po administered as single dose measured after 24 hrs; format: functional, organism-based; procedure, shortened: as §2
[15] = Protein binding in mouse plasma assessed as unbound fraction level; format: ADME, cell-free
[16] = system: Mast/stem cell growth factor receptor Kit (Homo sapiens), P10721 [V560D,D816H]
[17] = Lipophilicity, log D of the compound at pH 7.4; format: physicochemical; conditions: buffer
[18] = Solubility in pH 6.5 phosphate buffer at 37 degC; format: physicochemical
Procedure, shortened: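 Solubility of crystalline Form A was measured in pH6.5 phosphate buffer at 37°C.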

[19] = Volume of distribution at steady state in Han Wistar rat at 1 umol/kg, iv; format: ADME, organism-based; conditions: in vivo, read-out: Vdss
Procedure, shortened: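 Han Wistar rat PK study using an iv dose of 1 μMol/kg and an oral dose of 2.1 μMol/kg. Clearance, Vdss, t1/2 and F% were derived.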

[20] = system: Mast/stem cell growth factor receptor Kit (Homo sapiens), P10721 [V560D,V654A]
[21] = target: Mast/stem cell growth factor receptor Kit (Homo sapiens) (UniProt P10721); remark: listed apart in the source
BaF3 [22] = experiment: Antitumor activity against mouse BA/F3 cells expressing Kit exon 11 deletion (557 to 558 residues) and D816H mutant (unknown origin) allografted in CB17 SCID mouse assessed as tumor regression at 2 mg/kg, po bid measured on last day of dosing; format: functional; procedure, shortened: as §1
[23] = Protein binding in rat plasma assessed as unbound fraction level; format: ADME, cell-free
BaF3 [24] = experiment: Antitumor activity against mouse BA/F3 cells expressing Kit exon 11 deletion (557 to 558 residues) and D816H mutant (unknown origin) allografted in CB17 SCID mouse assessed as inhibition of tumor growth at 2 mg/kg, po bid measured on last day of dosing; format: functional; conditions: read-out: TGI; procedure, shortened: as §1
BaF3 [25] = experiment: Antitumor activity against mouse BA/F3 cells expressing Kit exon 11 deletion (557 to 558 residues) and V654 mutant (unknown origin) allografted in CB17 SCID mouse assessed as inhibition of tumor growth at 2 mg/kg, po bid measured on last day of dosing; format: functional; conditions: read-out: TGI; procedure, shortened: as §1
[26] = Oral bioavailability in CD1 mouse at 21 umol/kg; format: ADME, organism-based; conditions: in vivo
Procedure, shortened: (§3)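 PK was run in CD1 mice with an iv dose of 10 μMol/kg and an oral dose of 21 μMol/kg. Cl, Vdss, t1/2 and F% were derived.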

[27] = Half life in CD1 mouse at 21 umol/kg, po; format: ADME, organism-based; conditions: in vivo; procedure, shortened: as §3
[28] = Intrinsic clearance in dog hepatocytes assessed per million cells; format: ADME, cell-based, Canis lupus familiaris, Hepatocyte; conditions: read-out: CLH
[29] = system: Mast/stem cell growth factor receptor Kit (Homo sapiens), P10721 [UNDEFINED MUTATION]; remark: listed apart in the source
[30] = system: Mast/stem cell growth factor receptor Kit (Homo sapiens), P10721 [V560D]
Mus musculus [31] = experiment: Inhibition of Kit exon 11 deletion (557 to 558 residues) and D816H mutant phosphorylation (unknown origin) transfected in mouse BA/F3 cells allografted in CB17 SCID mouse at 20 mg/kg, po administered as single dose measured after 8 hrs; format: functional, organism-based; procedure, shortened: as §2
BaF3 [32] = experiment: Antitumor activity against mouse BA/F3 cells expressing Kit exon 11 deletion (557 to 558 residues) and V654 mutant (unknown origin) allografted in CB17 SCID mouse assessed as inhibition of tumor growth at 20 mg/kg, po bid measured on last day of dosing; format: functional; conditions: read-out: TGI; procedure, shortened: as §1
[33] = target: Voltage-gated inwardly rectifying potassium channel KCNH2 (Homo sapiens, UniProt Q12809); experiment: Inhibition of human ERG
BaF3 [34] = experiment: Antitumor activity against mouse BA/F3 cells expressing Kit exon 11 deletion (557 to 558 residues) and V654 mutant (unknown origin) allografted in CB17 SCID mouse assessed as tumor regression at 20 mg/kg, po bid measured on last day of dosing; format: functional; procedure, shortened: as §1
[35] = Volume of distribution at steady state in dog […] at 1 umol/kg, iv; format: ADME, organism-based, Canis lupus familiaris; conditions: in vivo, read-out: Vdss

Mast/stem cell growth factor receptor Kit (Homo sapiens), P10721 [UNDEFINED MUTATION], sequence (P10721 whole entry, looked up, stated change not applied): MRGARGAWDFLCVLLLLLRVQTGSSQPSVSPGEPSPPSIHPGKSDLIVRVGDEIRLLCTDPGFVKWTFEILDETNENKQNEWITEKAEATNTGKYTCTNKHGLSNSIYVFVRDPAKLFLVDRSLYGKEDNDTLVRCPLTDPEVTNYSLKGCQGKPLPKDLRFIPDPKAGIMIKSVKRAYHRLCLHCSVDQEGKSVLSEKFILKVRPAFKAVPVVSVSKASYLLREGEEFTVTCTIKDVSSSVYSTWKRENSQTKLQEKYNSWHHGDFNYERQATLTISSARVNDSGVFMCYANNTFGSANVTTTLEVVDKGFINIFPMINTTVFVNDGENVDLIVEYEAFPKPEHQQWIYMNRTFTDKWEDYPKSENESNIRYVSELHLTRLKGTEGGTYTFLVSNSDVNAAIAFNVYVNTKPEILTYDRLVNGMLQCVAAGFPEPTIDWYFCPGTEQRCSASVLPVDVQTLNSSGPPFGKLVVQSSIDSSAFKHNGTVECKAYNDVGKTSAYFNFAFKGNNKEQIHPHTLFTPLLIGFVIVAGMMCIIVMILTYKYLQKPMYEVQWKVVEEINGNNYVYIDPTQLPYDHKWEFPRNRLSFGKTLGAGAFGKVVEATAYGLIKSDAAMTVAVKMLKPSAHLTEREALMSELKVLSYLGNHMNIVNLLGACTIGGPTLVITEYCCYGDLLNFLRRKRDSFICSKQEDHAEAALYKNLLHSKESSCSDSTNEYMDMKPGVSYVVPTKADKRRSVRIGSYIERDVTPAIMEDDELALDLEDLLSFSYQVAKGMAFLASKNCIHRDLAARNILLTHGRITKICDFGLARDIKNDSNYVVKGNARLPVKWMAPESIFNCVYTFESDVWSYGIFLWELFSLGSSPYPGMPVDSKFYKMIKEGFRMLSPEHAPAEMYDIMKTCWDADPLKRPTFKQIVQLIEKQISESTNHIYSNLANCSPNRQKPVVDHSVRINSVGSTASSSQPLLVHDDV
Mast/stem cell growth factor receptor Kit (Homo sapiens), sequence (P10721 whole entry, the tested form may be a part): as the sequence (P10721 whole entry, looked up, stated change not applied) above
Vascular endothelial growth factor receptor 2 (Homo sapiens), sequence (P35968 whole entry): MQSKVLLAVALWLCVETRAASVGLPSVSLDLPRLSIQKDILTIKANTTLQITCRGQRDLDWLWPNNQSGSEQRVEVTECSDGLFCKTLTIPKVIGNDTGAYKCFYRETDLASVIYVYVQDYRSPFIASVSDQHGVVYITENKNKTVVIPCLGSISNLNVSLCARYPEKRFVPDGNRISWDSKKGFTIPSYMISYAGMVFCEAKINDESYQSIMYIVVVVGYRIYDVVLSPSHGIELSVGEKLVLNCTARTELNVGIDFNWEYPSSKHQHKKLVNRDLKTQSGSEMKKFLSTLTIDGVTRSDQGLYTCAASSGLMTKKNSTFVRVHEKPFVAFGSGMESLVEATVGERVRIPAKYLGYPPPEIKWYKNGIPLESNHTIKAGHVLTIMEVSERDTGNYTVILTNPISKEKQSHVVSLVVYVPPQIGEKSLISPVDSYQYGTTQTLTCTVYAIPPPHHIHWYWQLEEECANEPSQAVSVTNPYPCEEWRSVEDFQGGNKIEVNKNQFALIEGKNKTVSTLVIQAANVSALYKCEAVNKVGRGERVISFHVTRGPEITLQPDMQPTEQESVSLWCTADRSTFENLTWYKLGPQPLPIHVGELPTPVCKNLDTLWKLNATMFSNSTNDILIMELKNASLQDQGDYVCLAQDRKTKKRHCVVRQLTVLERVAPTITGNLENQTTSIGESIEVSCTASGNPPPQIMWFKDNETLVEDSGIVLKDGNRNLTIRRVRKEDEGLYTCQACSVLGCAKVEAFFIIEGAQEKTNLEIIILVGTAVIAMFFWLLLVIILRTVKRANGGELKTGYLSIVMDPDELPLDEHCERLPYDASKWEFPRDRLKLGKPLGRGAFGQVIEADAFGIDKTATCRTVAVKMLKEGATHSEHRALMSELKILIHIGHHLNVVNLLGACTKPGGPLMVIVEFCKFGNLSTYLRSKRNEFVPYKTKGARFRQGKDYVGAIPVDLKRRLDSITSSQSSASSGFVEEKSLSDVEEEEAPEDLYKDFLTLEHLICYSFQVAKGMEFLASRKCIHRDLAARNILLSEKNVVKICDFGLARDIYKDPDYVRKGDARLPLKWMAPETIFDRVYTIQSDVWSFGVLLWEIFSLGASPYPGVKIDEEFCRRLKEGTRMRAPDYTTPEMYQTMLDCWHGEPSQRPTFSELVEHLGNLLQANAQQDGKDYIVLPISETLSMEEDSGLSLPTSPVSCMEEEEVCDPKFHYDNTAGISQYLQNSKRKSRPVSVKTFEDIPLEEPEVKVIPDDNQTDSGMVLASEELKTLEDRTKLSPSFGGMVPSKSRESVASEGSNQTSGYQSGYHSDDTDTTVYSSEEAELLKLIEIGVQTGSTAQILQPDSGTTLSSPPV
Mast/stem cell growth factor receptor Kit (Homo sapiens), P10721 [V560D,V654A], sequence (P10721 whole entry V560D/V654A): as the sequence (P10721 whole entry, looked up, stated change not applied) above, with V560D, V654A counted along it
Mast/stem cell growth factor receptor Kit (Homo sapiens), P10721 [V560D], sequence (P10721 whole entry V560D, the tested form may be a part): as the sequence (P10721 whole entry, looked up, stated change not applied) above, with V560D counted along it
Mast/stem cell growth factor receptor Kit (Homo sapiens), P10721 [V560D,D816H], sequence (P10721 whole entry V560D/D816H): as the sequence (P10721 whole entry, looked up, stated change not applied) above, with V560D, D816H counted along it
Voltage-gated inwardly rectifying potassium channel KCNH2, sequence (Q12809 whole entry, the tested form may be a part): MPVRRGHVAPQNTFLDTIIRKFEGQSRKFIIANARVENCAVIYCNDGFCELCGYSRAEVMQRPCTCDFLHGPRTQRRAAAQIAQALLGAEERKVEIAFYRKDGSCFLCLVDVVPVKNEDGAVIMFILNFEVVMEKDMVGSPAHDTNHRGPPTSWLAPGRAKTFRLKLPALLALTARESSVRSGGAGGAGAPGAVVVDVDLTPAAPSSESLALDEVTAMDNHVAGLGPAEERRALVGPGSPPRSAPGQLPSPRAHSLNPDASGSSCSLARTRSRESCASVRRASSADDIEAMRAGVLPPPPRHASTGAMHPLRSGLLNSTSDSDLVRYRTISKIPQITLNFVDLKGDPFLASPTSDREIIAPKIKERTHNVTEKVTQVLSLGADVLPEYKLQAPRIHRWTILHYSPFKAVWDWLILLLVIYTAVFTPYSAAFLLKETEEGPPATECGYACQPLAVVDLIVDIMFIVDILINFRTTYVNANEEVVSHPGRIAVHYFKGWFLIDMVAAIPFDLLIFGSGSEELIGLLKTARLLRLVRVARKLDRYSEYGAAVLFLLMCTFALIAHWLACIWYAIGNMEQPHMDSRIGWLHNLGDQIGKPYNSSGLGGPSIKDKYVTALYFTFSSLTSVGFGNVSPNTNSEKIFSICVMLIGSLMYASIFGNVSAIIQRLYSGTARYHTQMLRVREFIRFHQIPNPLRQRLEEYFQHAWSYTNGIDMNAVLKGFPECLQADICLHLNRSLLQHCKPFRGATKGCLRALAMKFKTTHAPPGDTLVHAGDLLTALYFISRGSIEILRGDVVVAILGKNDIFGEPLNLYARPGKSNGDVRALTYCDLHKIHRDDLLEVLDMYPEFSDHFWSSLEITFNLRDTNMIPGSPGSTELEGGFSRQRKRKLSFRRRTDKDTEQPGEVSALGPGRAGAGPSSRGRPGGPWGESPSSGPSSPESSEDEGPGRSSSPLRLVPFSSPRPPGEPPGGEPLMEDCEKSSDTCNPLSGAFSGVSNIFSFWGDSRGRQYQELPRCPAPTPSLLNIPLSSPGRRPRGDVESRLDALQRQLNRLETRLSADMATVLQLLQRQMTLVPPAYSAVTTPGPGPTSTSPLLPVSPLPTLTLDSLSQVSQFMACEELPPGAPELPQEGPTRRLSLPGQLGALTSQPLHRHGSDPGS

GI50 [3]: 4 nM | clearance [4]: 2 mL/min/kg | GI50 [5]: 8 nM | GI50 [6]: 16 nM | half-life [7]: 4 h | hepatocyte CLint [8]: 17 µL/min/1e6 cells | GI50 [10]: 3 nM | GI50 [11]: 3 nM | GI50 [12]: 1380 nM | bioavailability [13]: 79% | fraction unbound [15]: 0.049 | GI50 [16]: 18 nM | logD [17]: 3 | solubility [18]: 6 µM (≈ 2.88 µg/mL) | Vd [19]: 0.6 L/kg | GI50 [20]: 7 nM | GI50 [21]: 2 nM | fraction unbound [23]: 0.022 | bioavailability [26]: 100% | half-life [27]: 2 h | hepatocyte CLint [28]: < 1 µL/min/1e6 cells | GI50 [29]: 9 nM | GI50 [30]: 1 nM | Vd [35]: 0.3 L/kg
Structure (SMILES): COCCOc1cc(F)c2c(Nc3ccc(NC(=O)Cn4cc(C(C)C)nn4)cc3)ncnc2c1
Activity (BaF3 [1]): 75% | inhibition (Mus musculus [2]): Active | Activity (BaF3 [9]): 44% | inhibition (Mus musculus [14]): Active | Activity (BaF3 [22]): 0% | inhibition in vivo at 2 mg/kg (BaF3 [24]): 5% | inhibition in vivo at 2 mg/kg (BaF3 [25]): > 100% | inhibition (Mus musculus [31]): Active | inhibition in vivo at 20 mg/kg (BaF3 [32]): > 100% | pIC50 [33]: < 4.48 | Activity (BaF3 [34]): 85%
